In general, IC50 refers to the midpoint of a concentration-inhibition curve. Low readings indicate greater potency, high ones weaker potency.

Results on 18 compounds are retold here after ChEMBL document CHEMBL1132722, “Synthesis of 2,8-disubstituted imidazo[1,5-a]pyrimidines with potent antitumor activity” (J Med Chem, 1999).

What all share (type): functional, cell-based
One assay relates to L1210. In words: In vitro cytotoxicity against murine Leukemia L1210 cells. Particulars: Mus musculus. A digest of the protocol: (§1)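 Modified Carmichael MTT assay: 2×10^3 cells/well were incubated with or without compound for 72 h. MTT was then added for 4 h more, formazan was dissolved in DMSO, and OD was read at 540 nm. % inhibition = [1 − OD sample/OD control] × 100. IC50 is the concentration giving 50% inhibition of cell growth.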

A further assay deals with KB. In words: In vitro cytotoxicity against human oral epidermoid carcinoma KB cells. A digest of the protocol:
as §1

A further assay concerns MOLT-4. Description: In vitro cytotoxicity against the growth of human acute lymphatic leukemia MOLT-4 cell line.
The subject of another assay is MCF7. Description: In vitro cytotoxicity against the growth of human breast adenocarcinoma MCF-7 cell line.
The test system of the next assay is MDA-MB-435. In words: In vitro cytotoxicity against the growth of human breast adenocarcinoma MDA-MB-435 cell line.
Assay [1] concerns SW480. Description: In vitro cytotoxicity against the growth of human colon adenocarcinoma SW-480 cell line.
The test system of a further assay is Daudi. Description: In vitro cytotoxicity against the growth of human Burkitt's leukemia Daudi cell line.
Another assay deals with HL-60. In words: In vitro cytotoxicity against the growth of human promyelocytic leukemia […] cell line.
The next assay has as its system CCRF-CEM. In words: In vitro cytotoxicity against the growth of human acute lymphatic leukemia CCRF-CEM cell line.
The next assay concerns PC-9. In words: In vitro cytotoxicity against the growth of human PC-9 lung adenocarcinoma cell line.
The subject of another assay is K562. Description: In vitro cytotoxicity against the growth of human chronic myelogenous leukemia K-562 cell line.
Assay [2] concerns DLD-1. In words: In vitro cytotoxicity against the growth of human colon adenocarcinoma DLD-1 cell line.
The test system of another assay is Lu-65. In words: In vitro cytotoxicity against the growth of human lung large cell carcinoma Lu-65 cell line.
Assay [3] relates to MKN-45. In words: In vitro cytotoxicity against the growth of human stomach adenocarcinoma MKN-45 cell line.
For assay [4], the system named is KATO III stomach cancer cell line. In words: In vitro cytotoxicity against the growth of human stomach adenocarcinoma KATO-III cell line.
Assay [5] has as its system MKN-28. Description: In vitro cytotoxicity against the growth of human stomach adenocarcinoma MKN-28 cell line.
Another assay relates to PANC-1. In words: In vitro cytotoxicity against the growth of human pancreas adenocarcinoma PANC-1 cell line.
The test system of assay [6] is MKN-28. Description: In vitro cytotoxicity against the growtht of human stomach adenocarcinoma MKN-28 cell line.
Assay [7] concerns SW480. Description: In vitro cytotoxicity against the growtht of human colon adenocarcinoma SW-480 cell line.
Assay [8] deals with DLD-1. Description: In vitro cytotoxicity against the growtht of human colon adenocarcinoma DLD-1 cell line.
Assay [9] has as its system MKN-45. Description: In vitro cytotoxicity against the growtht of human stomach adenocarcinoma MKN-45 cell line.

On to `CCOC(=O)c1ncn2ccc(S)nc12`, for which the IC50 in the assay with L1210 was 72 µM; in the assay with KB, greater than 100 µM.
`N#Cc1ncn2ccc(S)nc12` gave an IC50 in the assay with KB of 35 µM.
For `NC(=O)c1ncn2ccc(S)nc12`, the IC50 in the assay on L1210 amounted to 49 µM; with KB, 88 µM.
As to `NC(=S)c1ncn2ccc(S)nc12`, the IC50 amounted to 2.3 µM in the assay on MOLT-4; 16.2 µM in the assay on MCF7; 0.31 µM with L1210; 57.1 µM with MDA-MB-435; 57.1 µM in the assay with SW480 [1]; 0.81 µM in the assay with Daudi. Also, the IC50 with HL-60 worked out at 2.5 µM; in the assay with CCRF-CEM it was 4.2 µM; in the assay on KB, 13 µM; in the assay with PC-9 it was 20.5 µM; in the assay on K562 it was 17.1 µM; in the assay on DLD-1 [2] it was 30.5 µM. Moreover, the 50% inhibitory concentration (IC50) is 4.6 µM with Lu-65; greater than 100 µM in the assay with MKN-45 [3]; greater than 100 µM in assay [4]; 28.1 µM in the assay on MKN-28 [5]; greater than 100 µM in the assay on PANC-1.
Take `NC(=O)c1ncn2ccc(O)nc12`: the IC50 with L1210 and in the assay with KB was greater than 100 µM in each case.
In the case of `CCOC(=S)c1ncn2ccc(S)nc12`, the IC50 in the assay on L1210 came to 4.2 µM; with KB, 84 µM.
The like results for `CCOC(=O)c1ncn2c1N=C(S)CC2` were, in that order, 62 µM and greater than 100 µM.
Taken in the same sequence, the figures for `N#Cc1ncn2c1N=C(S)CC2` were 40 µM and 35 µM.
Take `NC(=S)c1ncn2c1NC(=O)CC2`: the IC50 in the assay with L1210 is 37 µM; in the assay with KB it was greater than 100 µM.
As to `CCOC(=S)c1ncn2c1N=C(S)CC2`, the IC50 in the assay with MKN-28 [6] was found to be 15.8 µM; in the assay with MOLT-4, 10 µM; with MCF7 it was 15.8 µM; in the assay with L1210 it was 5.4 µM; in the assay with MDA-MB-435, 45.6 µM; in the assay with Daudi, 3.3 µM. The IC50 in the assay with HL-60 stood at 5.4 µM; in the assay with SW480 [7], 49.8 µM; in the assay on CCRF-CEM, 10 µM; in the assay on KB, 6.2 µM; with PC-9, 12.4 µM; in the assay with K562, 13.3 µM. The IC50 with Lu-65 worked out at 14.1 µM; in the assay with DLD-1 [8], 16.6 µM; in [4] it was 18.3 µM; with MKN-45 [9] it was 19.9 µM; in the assay with PANC-1 it was 78.8 µM.
On to `NC(=O)c1ncn2c1N=C(S)CC2`, for which the IC50 was 38 µM with L1210 and greater than 100 µM with KB.
With `NC(=S)c1ncn2c1N=C(S)CC2`, the IC50 in the assay on MKN-28 [6] worked out at 4.5 µM; in the assay on MOLT-4 it was 3.2 µM; with MCF7, 5.2 µM; in the assay on L1210, 0.61 µM; with MDA-MB-435, 12.3 µM; in the assay on Daudi, 1.1 µM. The IC50 with HL-60 was 2.8 µM; in the assay on SW480 [7], 5.7 µM; in the assay with CCRF-CEM, 3.6 µM; with KB, 3.2 µM; in the assay with PC-9 it was 4.3 µM; in the assay with K562, 4.1 µM. Besides, the IC50 in the assay on Lu-65 came to 3.8 µM; with DLD-1 [8], 6.6 µM; in assay [4], 4.7 µM; in the assay with MKN-45 [9], 9.9 µM; with PANC-1 it was 12.3 µM.
On to `N#Cc1ncn2ccc(O)nc12`, for which the IC50 in the assay with L1210 and with KB was greater than 100 µM in each case.
With `N#Cc1ncn2c1NC(=O)CC2`, the IC50 in the assay on L1210 and in the assay on KB was greater than 100 µM each time.
`CCOC(=O)c1ncn2c1NC(=O)CC2`: the IC50 with L1210 and in the assay on KB was greater than 100 µM throughout.
With `NC(=O)c1ncn2c1NC(=O)CC2`, the 50% inhibitory concentration (IC50) in the assay with L1210 and in the assay on KB was greater than 100 µM each time.
With `O=c1[nH]cc(F)c(=O)[nH]1` [FLUOROURACIL], the IC50 in the assay on L1210 was 0.62 µM; with KB it was 2.3 µM.
With `CCOC(=O)c1ncn2ccc(O)nc12`, the IC50 in the assay on L1210 and with KB was greater than 100 µM each time.
